Our source for the T-cell inhibition, Mean relative potency and % remaining values is ChEMBL document CHEMBL1133693, “Peptide and peptide mimetic inhibitors of antigen presentation by HLA-DR class II MHC molecules. Design, structure-activity relationships, and X-ray crystal structures” (J Med Chem, 2000).

Starred links: 1 amine or outer side, 2 acyl side, 3 side chain; linkers in the order of their positions; H or OH if unused. Non-standard residues stand in square brackets, D forms with d. Residues, ends and D or L forms follow the SMILES beside them. *: point of attachment. X11 = O=C([C@H](N[*:1])[C@H](O)[C@@H](O)[C@@H](O)CO)[*:2]; X3 = O=C([C@@H](N[*:1])[C@H](O)[C@H](O)[C@@H](O)CO)[*:2]; X10 = O=C([C@H](Cc1ccc2c(c1)OCO2)N[*:1])[*:2]; X4 = O=C([C@H](CC1CC2CCC1CC2)N[*:1])[*:2]; X5 = CC1CCC(C[C@@H](N[*:1])C(=O)[*:2])CC1; X6 = CC1CCC(C[C@H](N[*:1])C(=O)[*:2])CC1; Phe(3-F) = N[C@@H](Cc1cccc(F)c1)C(=O)O; Phe(3-I) = N[C@@H](Cc1cccc(I)c1)C(=O)O; NMeCha = CN[C@@H](CC1CCCCC1)C(=O)O; NMeR = CN[C@@H](CCCNC(=N)N)C(=O)O; Cha = N[C@@H](CC1CCCCC1)C(=O)O; NMeM = CN[C@@H](CCSC)C(=O)O; NMeS = CN[C@@H](CO)C(=O)O; NHCH(CH2OH)2 = OCC(CO)N*; NMeA = CN[C@@H](C)C(=O)O; Nle = CCCC[C@H](N)C(=O)O; NHCH2CH2OH = OCCN*

Experiment [1] has as its system T-cell. The experiment in a line: T-cell inhibitory potency relative to the IC50 of a(Cha)AAAKTAAAAa-NH2 in MHC class II DRB1*0401. It counts as functional, Homo sapiens.
Experiment [2] has as its system T-cell. The experiment in a line: T-cell inhibitory potency relative to the IC50 of a(Cha)AAAKTAAAAa-NH2 iMHC class II DRB1*0101. It counts as functional, Homo sapiens.
Experiment [3] is described as follows: Mean relative potency is the ratio of potencies of 'Ac-(Cha)RAMASL-NH2' and compound, to inhibit MHC class II DRB1*0101. In a few lines: (§1)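 Scintillation proximity competition assay. Test compounds competed against the radioligand, and bound counts were read by scintillation. Ac-(Cha)RAMASL-NH2 was run as standard competitor in every run. Potency is the ratio of standard IC50 to compound IC50.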

Experiment [4] is described as follows: Mean relative potency is the ratio of potencies of 'Ac-(Cha)RAMASL-NH2' and compound, to inhibit MHC class II DRB1*0401. In a few lines: as §1
In the next experiment the target is Cathepsin B (Bos taurus) (UniProt P07688). The experiment in a line: Percent of original compound remaining with cathepsin B after incubation for 4 hrs was determined by HPLC.

For `CSCC[C@H](NC(=O)[C@H](c1ccccc1)N(C)C(=O)[C@H](CCCN=C(N)N)NC(=O)[C@H](CC1CCCCC1)NC(C)=O)C(=O)N[C@@H](C)C(=O)N[C@@H](CO)C(=O)N[C@H](C(N)=O)C(C)(C)C`, the T-cell inhibition with T-cell [1] is 3.2; in the experiment with T-cell [2], 5.37.
Turning to `CSCC[C@H](NC(=O)[C@H](C)NC(=O)[C@H](CCCN=C(N)N)NC(=O)[C@H](CC1CCCCC1)N(C)C(C)=O)C(=O)N[C@@H](C)C(=O)N[C@@H](CO)C(=O)N[C@@H](CC(C)C)C(N)=O` (Ac-[NMeCha]RAMASL-NH2), the results for the Mean relative potency in experiment [3] and in experiment [4] were 0.25 and 0.67, respectively.
For `CSCC[C@H](NC(=O)[C@H](C)NC(=O)[C@H](CCCN=C(N)N)NC(=O)[C@H](CC1CCC(C)CC1)NC(C)=O)C(=O)N[C@@H](C)C(=O)N[C@@H](CO)C(=O)N[C@@H](CC(C)C)C(N)=O` (stereo partly specified) (Ac-[X6]RAMASL-NH2), in that order: 1.37 and 1.71.
In the same order, the values of `CC(=O)N[C@@H](CC1CCCCC1)C(=O)N[C@@H](CCCN=C(N)N)C(=O)N[C@@H](C)C(=O)N[C@@H](CC(C)C)C(=O)N[C@@H](C)C(=O)N[C@@H](CO)C(=O)N[C@@H](CC(C)C)C(N)=O` (Ac-[Cha]RALASL-NH2) are 0.55 and 0.54.
`CSCC[C@H](NC(=O)[C@H](C)NC(=O)[C@H](CCCN=C(N)N)NC(=O)[C@H](CC1CC2CCC1C2)NC(C)=O)C(=O)N[C@@H](C)C(=O)N[C@@H](CO)C(=O)N[C@@H](CC(C)C)C(N)=O` (stereo in doubt; 2): the Mean relative potency was 0.52 in experiment [3] and 1.71 in experiment [4].
In the same order, the values of `CSCC[C@H](NC(=O)[C@H](C)NC(=O)[C@H](CCCN=C(N)N)NC(=O)[C@H](CC1CCCCC1)NC(C)=O)C(=O)N1CCC[C@@H]1C(=O)N[C@@H](CO)C(=O)N[C@@H](CC(C)C)C(N)=O` are 1.37 and 0.7.
For `CSCC[C@H](NC(=O)[C@H](CCSC)NC(=O)[C@H](CCCN=C(N)N)NC(=O)[C@H](CC1CCCCC1)NC(C)=O)C(=O)N[C@@H](C)C(=O)N[C@@H](CO)C(=O)N[C@@H](CC(C)C)C(N)=O` (Ac-[Cha]RMMASL-NH2), in that order: 1.05 and 0.88.
Take `CSCC[C@H](NC(=O)[C@H](C)NC(=O)[C@H](CCCN=C(N)N)NC(=O)[C@H](Cc1cccc(I)c1)NC(C)=O)C(=O)N[C@@H](C)C(=O)N[C@@H](CO)C(=O)N[C@@H](CC(C)C)C(N)=O` (Ac-[Phe(3-I)]RAMASL-NH2): the Mean relative potency in experiment [3] came out at 0.61; in experiment [4] it was 1.56.
For `CSCC[C@H](NC(=O)[C@H](C)NC(=O)[C@H](CCCN=C(N)N)NC(=O)[C@@H](CC1CCC(C)CC1)NC(C)=O)C(=O)N[C@@H](C)C(=O)N[C@@H](CO)C(=O)N[C@@H](CC(C)C)C(N)=O` (stereo partly specified) (Ac-[X5]RAMASL-NH2), in that order: 1.17 and 0.93.
For `CSCC[C@H](NC(=O)[C@H](CCSC)NC(=O)[C@H](CCCN=C(N)N)NC(=O)[C@H](CC1CCCCC1)NC(C)=O)C(=O)N[C@@H](C)C(=O)N[C@@H](CO)C(N)=O` (Ac-[Cha]RMMAS-NH2), in that order: 1.38 and 0.85.
Turning to `CSCC[C@H](NC(=O)[C@H](C)NC(=O)[C@H](CCCN=C(N)N)NC(=O)[C@H](CC1CCCCC1)NC(C)=O)C(=O)N[C@@H](C)C(=O)N(C)[C@@H](CO)C(=O)N[C@@H](CC(C)C)C(N)=O` (Ac-[Cha]RAMA[NMeS]L-NH2), the values for the Mean relative potency in experiment [3] and in experiment [4] were 0.5 and 0.97, respectively.
In the same order, the values of `CSCC[C@H](NC(=O)[C@H](C)N(C)C(=O)[C@H](CCCN=C(N)N)NC(=O)[C@H](CC1CCCCC1)NC(C)=O)C(=O)N[C@@H](C)C(=O)N[C@@H](CO)C(=O)N[C@@H](CC(C)C)C(N)=O` (Ac-[Cha]R[NMeA]MASL-NH2) are 1.02 and 0.56.
With `CSCC[C@H](NC(=O)[C@H](C)NC(=O)[C@H](CCCN=C(N)N)NC(=O)[C@@H](CC1CC2CCC1C2)NC(C)=O)C(=O)N[C@@H](C)C(=O)N[C@@H](CO)C(=O)N[C@@H](CC(C)C)C(N)=O` (stereo partly specified), the Mean relative potency in experiment [3] came out at 1.31; in experiment [4], 1.53.
In the same order, the values of `CSCC[C@H](NC(=O)[C@H](CCCN=C(N)N)NC(=O)[C@H](CC1CCCCC1)NC(C)=O)C(=O)N[C@@H](CCSC)C(=O)N[C@H](C=O)[C@H](O)[C@H](O)[C@@H](O)CO` (Ac-[Cha]RMM[X3]-aldehyde) are 0.12 and 0.16.
Turning to `CC[C@@H](C)[C@H](NC(=O)[C@H](C)NC(=O)[C@H](CCCN=C(N)N)NC(=O)[C@H](CC1CCCCC1)NC(C)=O)C(=O)N[C@@H](C)C(=O)N[C@@H](CO)C(=O)N[C@@H](CC(C)C)C(N)=O`, the Mean relative potency worked out at 0.36 in experiment [3] and 1.01 in experiment [4].
With `CSCC[C@H](NC(=O)[C@H](C)NC(=O)[C@H](CCCN=C(N)N)NC(=O)[C@H](CC1CCCCC1)NC(C)=O)C(=O)N[C@H](C)C(=O)N[C@@H](CO)C(=O)N[C@H](C(N)=O)C(C)(C)C`, the Mean relative potency in experiment [3] worked out at 1.64; in experiment [4] it was 1.46.
As for `CCCC[C@H](NC(=O)[C@H](C)NC(=O)[C@H](CCCN=C(N)N)NC(=O)[C@H](CC1CCCCC1)NC(C)=O)C(=O)N[C@@H](C)C(=O)N[C@@H](CO)C(=O)N[C@@H](CC(C)C)C(N)=O` (Ac-[Cha]RA[Nle]ASL-NH2), the values for the Mean relative potency in experiment [3] and in experiment [4] were 0.77 and 0.4, respectively.
As to `CSCC[C@H](NC(=O)[C@H](CCSC)NC(=O)[C@H](CCCN=C(N)N)NC(=O)[C@H](CC1CCCCC1)NC(C)=O)C(=O)N[C@@H](C)C(=O)NCCO` (Ac-[Cha]RMMA-NHCH2CH2OH), the Mean relative potency in experiment [3] worked out at 0.33; in experiment [4], 1.04.
Consider `CSCC[C@H](NC(=O)[C@H](C)NC(=O)[C@H](CCCN=C(N)N)NC(=O)[C@H](CC1CCCCC1)NC(C)=O)C(=O)N[C@H](C)C(=O)N[C@@H](CO)C(=O)N(C)[C@@H](CC(C)C)C(N)=O`, for which the Mean relative potency came out at 0.85 in experiment [3] and 0.77 in experiment [4]. Moreover, the % remaining at Cathepsin B (Bos taurus) worked out at 0%.
Take `CSCC[C@@H](C(=O)N[C@@H](C)C(=O)N[C@@H](CO)C(=O)N[C@@H](CC(C)C)C(N)=O)N(C)C(=O)[C@H](C)NC(=O)[C@H](CCCN=C(N)N)NC(=O)[C@H](CC1CCCCC1)NC(C)=O` (Ac-[Cha]RA[NMeM]ASL-NH2): the results for the Mean relative potency in experiment [3] and in experiment [4] were 0.046 and 0.005, respectively.
Consider `CSCC[C@H](NC(=O)[C@H](C)NC(=O)[C@H](CCCN=C(N)N)NC(=O)[C@H](Cc1ccc2c(c1)OCO2)NC(C)=O)C(=O)N[C@@H](C)C(=O)N[C@@H](CO)C(=O)N[C@@H](CC(C)C)C(N)=O` (Ac-[X10]RAMASL-NH2), for which the Mean relative potency in experiment [3] was 1.31; in experiment [4], 1.65.
Regarding `CSCC[C@H](NC(=O)[C@H](C)NC(=O)[C@H](CCCN=C(N)N)NC(=O)[C@H](CC1CC2CCC1C2)NC(C)=O)C(=O)N[C@@H](C)C(=O)N[C@@H](CO)C(=O)N[C@@H](CC(C)C)C(N)=O` (stereo in doubt; 6), the results for the Mean relative potency in experiment [3] and in experiment [4] were 0.96 and 0.92, respectively.
In the same order, the values of `CSCC[C@H](NC(=O)[C@H](C)NC(=O)[C@H](CCCN=C(N)N)NC(=O)[C@H](CC1CCCCC1)NC(C)=O)C(=O)N1CCCC[C@@H]1C(=O)N[C@@H](CO)C(=O)N[C@@H](CC(C)C)C(N)=O` are 0.55 and 1.08.
For `CSCC[C@H](NC(=O)[C@H](C)NC(=O)[C@H](CCCN=C(N)N)NC(=O)[C@H](CC1CCCCC1)NC(C)=O)C(=O)N[C@H](C)C(=O)N[C@@H](CO)C(=O)N[C@@H](CC(C)C)C(=O)N(C)C`, the Mean relative potency is 1.4 in experiment [3] and 1.6 in experiment [4].
`CSCC[C@H](NC(=O)[C@H](C)NC(=O)[C@H](CCCN=C(N)N)NC(=O)[C@H](Cc1cccc(F)c1)NC(C)=O)C(=O)N[C@@H](C)C(=O)N[C@@H](CO)C(=O)N[C@@H](CC(C)C)C(N)=O` (Ac-[Phe(3-F)]RAMASL-NH2): the Mean relative potency in experiment [3] stood at 0.17; in experiment [4], 1.19.
In the same order, the values of `CSCC[C@H](NC(=O)[C@H](CCCN=C(N)N)NC(=O)[C@H](CC1CCCCC1)NC(C)=O)C(=O)N[C@@H](CCSC)C(=O)N[C@@H](C=O)[C@H](O)[C@@H](O)[C@@H](O)CO` (Ac-[Cha]RMM[X11]-aldehyde) are 0.5 and 0.81.
Take `CSCC[C@H](NC(=O)[C@H](CCSC)NC(=O)[C@H](CCCN=C(N)N)NC(=O)[C@H](CC1CCCCC1)NC(C)=O)C(=O)N[C@@H](C)C(N)=O` (Ac-[Cha]RMMA-NH2): the figures for the Mean relative potency in experiment [3] and in experiment [4] were 0.59 and 0.15, respectively.
For `CSCC[C@H](NC(=O)[C@H](CCSC)NC(=O)[C@H](CCCN=C(N)N)NC(=O)[C@H](CC1CCCCC1)NC(C)=O)C(=O)N[C@@H](C)C(=O)NC(CO)CO` (Ac-[Cha]RMMA-{NHCH(CH2OH)2}), in that order: 0.68 and 1.55.
For `CSCC[C@H](NC(=O)[C@H](C)NC(=O)[C@H](CCCN=C(N)N)N(C)C(=O)[C@H](CC1CCCCC1)NC(C)=O)C(=O)N[C@@H](C)C(=O)N[C@@H](CO)C(=O)N[C@@H](CC(C)C)C(N)=O` (Ac-[Cha][NMeR]AMASL-NH2), in that order: 0.001 and 0.001.
For `CSCC[C@H](NC(=O)[C@H](C)NC(=O)[C@H](CCCN=C(N)N)NC(=O)[C@H](CC1CC2CCC1CC2)NC(C)=O)C(=O)N[C@@H](C)C(=O)N[C@@H](CO)C(=O)N[C@@H](CC(C)C)C(N)=O` (stereo partly specified) (Ac-[X4]RAMASL-NH2), in that order: 0.68 and 1.22.
